Assay [1] concerns U-251. Description: Cytotoxicity against human U251 cells assessed as colony formation at 10 uM treated for 48 hrs followed by washout measured after 2 weeks relative to control.
The subject of assay [2] is U-251. Description: Induction of methuosis in human U251 cells assessed as induction of cellular vacuolization at 10 uM after 24 to 48 hrs by phase contrast microscopic analysis. Type of assay: functional, cell-based. The method in brief:
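U251 glioblastoma cells in DMEM with 10% FBS at 37 °C under 5% CO2. Compound added in DMSO at 10 μM one day after plating; vehicle-only controls. Live cells examined by phase-contrast microscopy at 24 and 48 h for phase-lucent cytoplasmic vacuoles, with cell rounding and detachment taken as methuosis hallmarks.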

Assay [3] relates to U-251. The assay is described as follows: Cytotoxicity against human U251 cells assessed as reduction of cell viability at 10 uM after 48 hrs by MTT assay relative to control.
Assay [4] has as its system U-251. Description: Cytotoxicity against human U251 cells assessed as inhibition of colony formation at 10 uM treated for 48 hrs followed by washout measured after 2 weeks relative to control. The class given is functional. The method in brief:
(§1)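 U251 cells at 2,500 per 100 mm dish; one day after plating, compound added for 48 h (10 μM, or graded concentrations), then removed and cultures refed every 2 d. Colonies >50 cells counted at two weeks after methanol fixation and crystal violet staining; percent of DMSO control dishes, mean ± S.D. of three dishes.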

For assay [5], the system named is U-251. Description: Induction of methuosis in human U251 cells assessed as induction of cellular vacuolization at 2.5 uM after 1 to 2 days by phase contrast microscopic analysis. Type of assay: functional, cell-based. The method in brief:
(§2)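 One day after plating, U251 cells given 2.5 μM or 10 μM final compound or DMSO vehicle; live cells viewed by phase-contrast microscopy on three sequential days, without medium change or compound replenishment, for phase-lucent cytoplasmic vacuoles, rounding and detachment.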

Assay [6] relates to U-251. The assay is described as follows: Induction of methuosis in human U251 cells assessed as induction of cellular vacuolization at 2.5 after 3 days by phase contrast microscopic analysis. Type of assay: functional, cell-based. A digest of the protocol:
as §2

Assay [7] concerns U-251. Description: Cytotoxicity against human U251 cells assessed as inhibition of colony formation at 5 to 20 uM treated for 48 hrs followed by washout measured after 2 weeks relative to control. The class given is functional, cell-based. The method in brief:
as §1

Assay [8] deals with U-251. The assay is described as follows: Cytotoxicity against human temozolomide-resistant U251 cells assessed as reduction of cell viability at 2.5 to 10 uM after 48 hrs by colony formation assay.
Assay [9] deals with U-251. Description: Induction of methuosis in human U251 cells assessed as induction of cellular vacuolization at 2.5 to 10 uM after 3 days by phase contrast microscopic analysis. Type of assay: functional, cell-based.
The test system of assay [10] is U-251. Description: Induction of methuosis in human temozolomide-resistant U251 cells assessed as induction of cellular vacuolization at 2.5 to 10 uM after 3 days by phase contrast microscopic analysis. The class given is functional, cell-based.
The subject of assay [11] is U-251. The assay is described as follows: Cytotoxicity against human U251 cells assessed as inhibition of colony formation at 2 to 10 uM treated for 48 hrs followed by washout measured after 2 weeks relative to control. The class given is functional, cell-based. A digest of the protocol:
as §1

The subject of assay [12] is U-251. The assay is described as follows: Cytotoxicity against human U251 cells assessed as reduction of cell growth and viability at 2.5 to 10 uM after 3 days by cell counting.
For assay [13], the system named is U-251. The assay is described as follows: Cytotoxicity against human U251 cells after 48 hrs by MTT assay. To be noted: U-251, 48 h.

The results in this text go back to ChEMBL document CHEMBL2029341, “Synthesis and evaluation of indole-based chalcones as inducers of methuosis, a novel type of nonapoptotic cell death” (J Med Chem, 2012).

Active and inactive are the calls of the source. No cut-off for these calls is given here.

In the case of `COc1ccc2[nH]cc(/C=C/C(=O)c3ccncc3)c2c1`, the level, % of control at 10 µM in assay [1] stood at 2%. In [2], the result was Active. Further, in assay [3], the Activity was determined as 58%.

For `Cc1[nH]c2ccc(O)cc2c1/C=C/C(=O)c1ccncc1`, the level, % of control at 10 µM in [1] was found to be 43%. Also, the result in assay [2] was Active. For the same molecule, the Activity in assay [3] is 101%.

With `COC(=O)c1ccc(COc2ccc3[nH]c(C)c(/C=C/C(=O)c4ccncc4)c3c2)cc1`, the level, % of control at 10 µM in assay [1] is 76%. The result in assay [2] was inactive. For the same molecule, the Activity in assay [3] amounted to 79%.

On to `O=C(/C=C/c1c[nH]c2ccccc12)c1ccccc1`, for which the level, % of control at 10 µM in assay [1] stood at 76%. In addition, in [2], the result was inactive. Also, in [3], the Activity was found to be 109%.

For `O=C(NCCc1c[nH]c2ccc(Cl)cc12)c1cccnc1`, in [2], the result was inactive.

With `Cc1[nH]c2ccc(OCc3ccc(C(=O)O)cc3)cc2c1/C=C/C(=O)c1ccncc1`, the level, % of control at 10 µM in assay [1] came to 71%. In addition, the result in assay [2] was inactive. Further, in assay [3], the Activity worked out at 79%.

With `COc1ccc2[nH]cc(/C=C/C(=O)c3cnccn3)c2c1`, in [1], the level, % of control at 10 µM amounted to 96%. Further, the result in [2] was inactive. In assay [3], the Activity came to 88%.

Regarding `O=C(/C=C/c1c[nH]c2ccc(OCc3ccccc3)cc12)c1ccncc1`, the level, % of control at 10 µM in [1] was 8%. For the same molecule, in [2], the outcome was Active. In addition, the Activity in [3] came out at 56%.

As for `Oc1cccc(/N=C/c2c[nH]c3ccccc23)c1`, the result in [2] was inactive.

Regarding `Cc1ccc(C(=O)/C=C/c2c[nH]c3ccccc23)cc1`, the result in assay [2] was inactive.

For `Cc1[nH]c2ccc(N=[N+]=[N-])cc2c1/C=C/C(=O)c1ccncc1`, the inhibition entry in assay [4] was “Active”.

Consider `COc1ccc2[nH]cc(/C=C/C(=O)c3cccnc3)c2c1`, for which, in assay [1], the level, % of control at 10 µM amounted to 99%. Further, the outcome in [2] was inactive. Moreover, the Activity in [3] came out at 90%.

As to `Cc1[nH]c2ccccc2c1/C=C/C(=O)c1ccncc1`, the result in [5], in assay [2], in assay [8], in assay [9] and in assay [10] was Active. Also, the level, % of control at 10 µM in [1] amounted to 8%. Moreover, the result in assay [6] was inactive. The Activity in assay [3] is 24%. Moreover, the inhibition entry in assay [7], in assay [11] and in [12] was “Active” in each case. The molecule further gave an IC50 in assay [13] of 4.8 µM.

Turning to `O=C(/C=C/c1c[nH]c2ccccc12)c1ccccn1`, in assay [1], the level, % of control at 10 µM worked out at 53%. Also, in assay [2], the outcome was inactive. Besides, the Activity in assay [3] was determined as 96%.

In the case of `O=C(COc1ccccc1)c1c[nH]c2ccccc12`, the outcome in [2] was inactive.

Regarding `COc1cc2c(/C=C/C(=O)c3ccncc3)c(C)[nH]c2cc1N=[N+]=[N-]`, the inhibition entry in assay [4] is “Active”.

Turning to `O=C(/C=C/c1c[nH]c2ccc(O)cc12)c1ccncc1`, the level, % of control at 10 µM in assay [1] was found to be 72%. Moreover, the outcome in assay [2] was inactive. Further, the Activity in assay [3] came to 107%.

In the case of `COc1ccc2c(c1)c(/C=C/C(=O)c1ccncc1)cn2C`, in assay [1], the level, % of control at 10 µM worked out at 52%. In assay [2], the result was Active. Also, the Activity in assay [3] is reported as 73%.

Regarding `O=C(/C=C/c1c[nH]c2ccccc12)c1cccnc1`, the level, % of control at 10 µM in assay [1] stood at 71%. In [2], the result was inactive. Besides, the Activity in assay [3] is 72%.

Consider `COc1ccc(C(=O)/C=C/c2c[nH]c3ccc(Br)cc23)cc1`, for which the outcome in assay [2] was inactive.

`O=C(/C=C/c1c[nH]c2ccccc12)c1ccncc1`: in [1], the level, % of control at 10 µM came to 22%. The result in [2] was Active. Besides, the Activity in assay [3] was 58%.

In the case of `O=C(/C=C/c1c[nH]c2ccccc12)c1ccc(Cl)cc1`, in [2], the outcome was inactive.
